Data set [1] deals with Candida parapsilosis. Description: Antifungal activity against Candida parapsilosis infected cyclophosphamide-immunocompromized Crl:CD1(ICR) mouse assessed as survival at 0.5 mg/kg, po for 5 days. Type of data set: functional. An outline of the steps:
(§1)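 Female ICR (Crl:CD-1) mice on cyclophosphamide 100 mg/kg i.p. daily for 3 days, then infected i.p. on day 3 with 1 × 10^4 C. parapsilosis ATCC 22019 blastospores. Oral gavage dosing started 6 h postinfection and continued once daily for 5 days, with saline placebo. Mice observed thrice daily for […]. Moribund animals were killed and counted as dying the next day. Mean survival time compared to controls by one-way ANOVA and Kaplan–Meier.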

In data set [2] the test system is Candida parapsilosis. Put plainly: Antifungal activity against Candida parapsilosis infected cyclophosphamide-immunocompromized Crl:CD1(ICR) mouse assessed as fungal density in kidney at 0.5 mg/kg, po for 5 days measured on day 12. Type of data set: functional. The method in brief:
(§2)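 Female specific-pathogen-free ICR (Crl:CD-1) mice, ≈20–22 g, made neutropenic with cyclophosphamide 100 mg/kg i.p. once daily for 3 days. On day 3, infected i.p. with 1 × 10^4 C. parapsilosis ATCC 22019 blastospores. Oral gavage dosing began 6 h postinfection, then once daily for 5 days; placebo was 0.1 ml saline. Left kidney or lungs homogenized in 0.9% saline and plated on Sabouraud dextrose agar, 48 h at 35°C. Result is log10 cfu/g (n = 5).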

In data set [3] the test system is Candida parapsilosis. Description: Antifungal activity against Candida parapsilosis infected cyclophosphamide-immunocompromized Crl:CD1(ICR) mouse assessed as fungal density in lung at 0.5 mg/kg, po for 5 days measured on day 12. Type of data set: functional. The method in brief: as §2
Data set [4] deals with Candida parapsilosis. Put plainly: Antifungal activity against Candida parapsilosis infected cyclophosphamide-immunocompromized Crl:CD1(ICR) mouse assessed as fungal density in brain at 0.5 mg/kg, po for 5 days measured on day 12. Type of data set: functional.
Data set [5] deals with HepG2. Description: Toxicity against human HepG2 cells at 100 ug/ml. The format is cell-based.
Data set [6] deals with HepG2. Description: Toxicity against human HepG2 cells at 50 ug/ml. Type of data set: cell-based.
Data set [7] has as its system HepG2. Put plainly: Toxicity against human HepG2 cells at 6.25 ug/ml in presence of merine microbial F10104 extract. The format is cell-based.
In data set [8] the test system is Candida parapsilosis. Put plainly: Antifungal activity against Candida parapsilosis infected cyclophosphamide-immunocompromized Crl:CD1(ICR) mouse assessed as survival at 0.5 mg/kg, po for 5 days in presence of beauvericin. The format is functional. An outline of the steps:
as §1

Data set [9] deals with Candida parapsilosis. Description: Antifungal activity against Candida parapsilosis infected cyclophosphamide-immunocompromized Crl:CD1(ICR) mouse assessed as survival at 10 mg/kg, po for 5 days. The format is functional. The method in brief: as §1
The test system of data set [10] is Candida parapsilosis. Description: Antifungal activity against Candida parapsilosis infected cyclophosphamide-immunocompromized Crl:CD1(ICR) mouse assessed as survival at 50 mg/kg, po for 5 days. The format is functional. The method in brief:
as §1

The subject of data set [11] is Candida parapsilosis. Put plainly: Antifungal activity against Candida parapsilosis infected cyclophosphamide-immunocompromized Crl:CD1(ICR) mouse assessed as fungal density in kidney at 0.5 mg/kg, po for 5 days measured on day 12 in presence beauvericin. Type of data set: functional. An outline of the steps:
as §2

For data set [12], the system named is Candida parapsilosis. Put plainly: Antifungal activity against Candida parapsilosis infected cyclophosphamide-immunocompromized Crl:CD1(ICR) mouse assessed as fungal density in kidney at 10 mg/kg, po for 5 days measured on day 12. Type of data set: functional. The method in brief:
as §2

Data set [13] relates to Candida parapsilosis. Put plainly: Antifungal activity against Candida parapsilosis infected cyclophosphamide-immunocompromized Crl:CD1(ICR) mouse assessed as fungal density in kidney at 50 mg/kg, po for 5 days measured on day 12. Type of data set: functional. An outline of the steps: as §2
Data set [14] has as its system Candida parapsilosis. Description: Antifungal activity against Candida parapsilosis infected cyclophosphamide-immunocompromized Crl:CD1(ICR) mouse assessed as fungal density in lung at 0.5 mg/kg, po for 5 days measured on day 12 in presence beauvericin. Type of data set: functional. The method in brief:
as §2

In data set [15] the test system is Candida parapsilosis. Description: Antifungal activity against Candida parapsilosis infected cyclophosphamide-immunocompromized Crl:CD1(ICR) mouse assessed as fungal density in lung at 10 mg/kg, po for 5 days measured on day 12. Type of data set: functional. The method in brief:
as §2

The subject of data set [16] is Candida parapsilosis. Description: Antifungal activity against Candida parapsilosis infected cyclophosphamide-immunocompromized Crl:CD1(ICR) mouse assessed as fungal density in lung at 50 mg/kg, po for 5 days measured on day 12. The format is functional. The method in brief:
as §2

Structures are written as SMILES. A value given as a limit tells only on which side of the number the result lay.

The source of these data is ChEMBL document CHEMBL1147083, “High-throughput synergy screening identifies microbial metabolites as combination agents for the treatment of fungal infections” (Proc Natl Acad Sci U S A, 2007).

Consider `CC(C)[C@@H]1OC(=O)[C@@H](Cc2ccccc2)N(C)C(=O)[C@H](C(C)C)OC(=O)[C@@H](Cc2ccccc2)N(C)C(=O)[C@H](C(C)C)OC(=O)[C@@H](Cc2ccccc2)N(C)C1=O` (single isomer, unassigned) [BEAUVERICIN], for which the Survival with Candida parapsilosis [1] is 8.3 days. The Log10 cfu with Candida parapsilosis [2] was determined as 9.3; in the data set with Candida parapsilosis [3], 5.2; in the data set with Candida parapsilosis [4], 3.2.

As for `CC(=O)N1CCN(c2ccc(OCC3COC(Cn4ccnc4)(c4ccc(Cl)cc4Cl)O3)cc2)CC1` (centres undefined) [KETOCONAZOLE], the Activity entry in the data set on HepG2 [5] is on record as “Toxic”; with HepG2 [6], “Toxic”; in the data set with HepG2 [7] it was “Non-toxic”. Besides, the Survival is 9.2 days in the data set on Candida parapsilosis [1], >21 days in the data set on Candida parapsilosis [8], 14.2 days in the data set with Candida parapsilosis [9] and 19.4 days in the data set with Candida parapsilosis [10]. Besides, the Log10 cfu was 8.4 in the data set with Candida parapsilosis [2]; 1.3 in the data set on Candida parapsilosis [11]; 7.6 with Candida parapsilosis [12]; 5.5 in the data set with Candida parapsilosis [13]; 4.8 with Candida parapsilosis [3]; 1.2 with Candida parapsilosis [14]. Further, the Log10 cfu with Candida parapsilosis [15] was 3.5; in the data set with Candida parapsilosis [16], 2.6.
